{"source": "paper PMC6880868", "about": "(Cancer cell, 2019)", "key": {"SU-DHL-1": {"system": "SU-DHL-1", "experiment": "RNA-seq analysis, SU-DHL-1", "type": "cell-based, human", "settings": "SU-DHL-1, 24 hr"}, "STAT5A": {"biological_target": "STAT5A (Homo sapiens, UniProt P42229)", "sequence (P42229 136-705)": "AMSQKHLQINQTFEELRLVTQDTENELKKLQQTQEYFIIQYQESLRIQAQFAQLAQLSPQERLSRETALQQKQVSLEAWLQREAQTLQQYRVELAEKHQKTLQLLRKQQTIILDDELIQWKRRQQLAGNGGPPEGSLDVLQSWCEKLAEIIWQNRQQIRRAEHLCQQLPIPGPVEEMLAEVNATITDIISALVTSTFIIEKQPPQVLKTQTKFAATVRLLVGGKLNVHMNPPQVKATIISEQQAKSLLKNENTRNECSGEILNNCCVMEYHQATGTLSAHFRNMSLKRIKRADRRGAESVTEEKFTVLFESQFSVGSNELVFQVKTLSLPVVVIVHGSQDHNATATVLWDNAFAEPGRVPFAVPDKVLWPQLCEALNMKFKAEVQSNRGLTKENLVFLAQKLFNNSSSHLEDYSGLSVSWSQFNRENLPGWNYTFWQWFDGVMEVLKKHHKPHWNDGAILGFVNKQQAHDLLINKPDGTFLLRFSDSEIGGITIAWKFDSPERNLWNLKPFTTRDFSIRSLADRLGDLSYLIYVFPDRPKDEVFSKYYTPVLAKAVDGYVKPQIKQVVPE", "experiment": "Bio-Layer Interferometry binding, STAT5A", "how_it_was_run": "(§1)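 Purified recombinant human STAT proteins were biotinylated, then direct binding of the test compound was measured by Bio-Layer Interferometry to give Kd.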"}, "[1]": {"system": "IKZF1, IKZF3, CK1α, GSPT1", "experiment": "Immunoblotting of CRBN neo-substrates", "type": "cell-based, human", "settings": "24 hr; SD-36 0.5 μM, lenalidomide 1 μM"}, "STAT3 protein": {"biological_target": "STAT3 protein (Mus musculus, UniProt P42227)", "sequence (P42227 whole entry)": "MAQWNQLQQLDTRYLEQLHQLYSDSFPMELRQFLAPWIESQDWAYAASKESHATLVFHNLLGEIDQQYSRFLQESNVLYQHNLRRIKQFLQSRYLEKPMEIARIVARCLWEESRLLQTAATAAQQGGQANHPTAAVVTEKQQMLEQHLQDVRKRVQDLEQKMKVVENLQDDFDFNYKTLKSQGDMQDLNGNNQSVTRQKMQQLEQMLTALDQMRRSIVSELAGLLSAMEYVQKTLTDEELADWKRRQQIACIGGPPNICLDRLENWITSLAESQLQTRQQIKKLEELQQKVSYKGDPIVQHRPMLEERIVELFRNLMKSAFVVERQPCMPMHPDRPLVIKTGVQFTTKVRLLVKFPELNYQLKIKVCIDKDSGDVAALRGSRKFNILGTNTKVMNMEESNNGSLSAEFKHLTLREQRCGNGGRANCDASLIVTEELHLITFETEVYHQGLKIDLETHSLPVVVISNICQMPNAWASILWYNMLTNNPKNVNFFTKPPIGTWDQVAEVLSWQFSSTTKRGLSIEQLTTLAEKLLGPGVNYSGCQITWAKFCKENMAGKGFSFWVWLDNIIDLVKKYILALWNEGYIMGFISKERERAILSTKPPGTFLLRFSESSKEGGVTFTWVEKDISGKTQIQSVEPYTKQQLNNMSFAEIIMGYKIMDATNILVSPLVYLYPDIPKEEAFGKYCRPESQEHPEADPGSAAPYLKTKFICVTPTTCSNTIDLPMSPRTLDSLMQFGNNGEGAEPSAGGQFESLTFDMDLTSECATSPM", "experiment": "STAT3 degradation in murine cells", "type": "cell-based"}, "[2]": {"experiment": "Toxicity in immune competent mice", "type": "in vivo, CD-1 female mice", "how_it_was_run": "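Female CD-1 mice were given test compound i.v. at 50 or 100 mg/kg, or vehicle (10% PEG400 + 90% PBS), three times weekly for three weeks. Body weight was recorded 2–3 times per week. At the end, blood and major organs were taken for haematology, serum chemistry, organ coefficients and histology.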"}, "[3]": {"experiment": "Pharmacokinetics in tumor-bearing mice", "type": "in vivo, NOD/SCID female mice", "settings": "single i.v. dose 25 mg/kg; 1, 3 and 6 hr", "how_it_was_run": "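In NOD/SCID female mice with subcutaneous MOLM-16 xenografts, mice were dosed i.v. Blood and tissues were collected at the indicated times, and drug levels were measured by a pharmacokinetics core.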"}, "STAT1": {"biological_target": "STAT1 (Homo sapiens, UniProt P42224)", "sequence (P42224 132-713)": "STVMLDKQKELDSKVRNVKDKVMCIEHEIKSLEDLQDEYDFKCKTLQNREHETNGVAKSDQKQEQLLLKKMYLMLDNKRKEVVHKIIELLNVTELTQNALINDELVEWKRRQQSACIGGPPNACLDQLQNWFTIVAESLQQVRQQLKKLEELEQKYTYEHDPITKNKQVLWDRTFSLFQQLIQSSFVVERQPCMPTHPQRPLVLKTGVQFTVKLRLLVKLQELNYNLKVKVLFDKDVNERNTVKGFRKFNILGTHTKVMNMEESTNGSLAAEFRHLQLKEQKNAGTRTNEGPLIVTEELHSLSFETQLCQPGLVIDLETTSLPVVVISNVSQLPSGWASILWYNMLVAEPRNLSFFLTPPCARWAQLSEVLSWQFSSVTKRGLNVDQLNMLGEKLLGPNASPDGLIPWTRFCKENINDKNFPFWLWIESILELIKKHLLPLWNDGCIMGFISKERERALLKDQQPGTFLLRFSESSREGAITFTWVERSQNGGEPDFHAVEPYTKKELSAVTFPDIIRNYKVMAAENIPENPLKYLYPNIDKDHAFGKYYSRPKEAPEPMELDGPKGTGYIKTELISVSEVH", "experiment": "Bio-Layer Interferometry binding, STAT1", "how_it_was_run": "as §1"}, "STAT2": {"biological_target": "STAT2 (Homo sapiens, UniProt P52630)", "sequence (P52630 138-702)": "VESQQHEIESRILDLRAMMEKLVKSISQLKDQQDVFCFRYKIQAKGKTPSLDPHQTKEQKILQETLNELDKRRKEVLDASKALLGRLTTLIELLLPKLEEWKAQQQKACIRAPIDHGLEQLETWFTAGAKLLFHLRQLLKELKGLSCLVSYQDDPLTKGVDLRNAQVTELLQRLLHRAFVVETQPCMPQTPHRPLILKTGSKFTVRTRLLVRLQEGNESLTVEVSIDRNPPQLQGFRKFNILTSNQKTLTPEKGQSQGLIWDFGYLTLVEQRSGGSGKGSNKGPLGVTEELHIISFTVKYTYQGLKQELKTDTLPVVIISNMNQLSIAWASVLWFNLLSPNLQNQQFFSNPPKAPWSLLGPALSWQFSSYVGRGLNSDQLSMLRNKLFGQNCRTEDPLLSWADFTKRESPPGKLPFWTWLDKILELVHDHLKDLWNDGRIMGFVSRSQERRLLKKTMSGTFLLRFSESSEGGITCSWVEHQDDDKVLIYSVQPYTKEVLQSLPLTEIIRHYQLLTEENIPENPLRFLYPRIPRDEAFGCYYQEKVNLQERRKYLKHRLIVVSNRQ", "experiment": "Bio-Layer Interferometry binding, STAT2", "how_it_was_run": "as §1"}, "[4]": {"system": "STAT1, STAT4 and other STATs", "experiment": "Degradation of other STAT proteins in cells", "type": "cell-based, human", "how_it_was_run": "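Treated cells were lysed in cell lysis buffer, resolved by SDS-PAGE, transferred to PVDF and probed by immunoblotting.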"}, "[5]": {"system": "MOLM-16 and SU-DHL-1 cell lines", "experiment": "Cell cycle analysis by flow cytometry", "type": "cell-based, human", "settings": "1 μM, 48 hr", "how_it_was_run": "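After treatment, cells were washed twice in cold PBS and fixed overnight in 50% ethanol. They were stained 1 hr at 4°C with PI (50 μg/ml) plus DNase-free RNase A (0.2 μg/ml), then analysed by flow cytometry.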"}, "MOLM-16 cells": {"system": "MOLM-16 cells", "experiment": "RNA-seq analysis, MOLM-16", "type": "cell-based, human"}, "STAT6": {"biological_target": "STAT6 (Homo sapiens, UniProt P42226)", "sequence (P42226 113-658)": "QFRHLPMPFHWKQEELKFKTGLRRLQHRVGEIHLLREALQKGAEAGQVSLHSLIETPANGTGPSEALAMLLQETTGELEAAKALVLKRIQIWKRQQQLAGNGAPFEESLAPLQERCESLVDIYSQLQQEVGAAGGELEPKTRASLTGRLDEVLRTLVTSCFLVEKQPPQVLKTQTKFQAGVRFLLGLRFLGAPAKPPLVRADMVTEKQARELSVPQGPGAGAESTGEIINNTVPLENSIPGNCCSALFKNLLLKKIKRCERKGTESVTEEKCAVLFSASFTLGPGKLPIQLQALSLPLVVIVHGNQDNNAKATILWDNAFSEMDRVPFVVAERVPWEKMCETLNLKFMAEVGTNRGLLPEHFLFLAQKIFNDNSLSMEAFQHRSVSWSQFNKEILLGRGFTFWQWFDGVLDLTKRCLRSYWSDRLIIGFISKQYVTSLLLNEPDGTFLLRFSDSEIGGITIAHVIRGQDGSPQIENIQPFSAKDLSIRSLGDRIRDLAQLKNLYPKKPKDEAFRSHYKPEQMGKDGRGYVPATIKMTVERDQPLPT", "experiment": "Bio-Layer Interferometry binding, STAT6", "how_it_was_run": "as §1"}, "[6]": {"system": "leukemia and lymphoma cell lines", "experiment": "4-day CellTiter Glo cell viability assay, leukemia and lymphoma cell line panel", "type": "cell-based, human"}, "[7]": {"biological_target": "DNA binding activity of STAT3 (Homo sapiens, UniProt P40763)", "sequence (P40763 whole entry)": "as the sequence (P42227 whole entry) above, with D760E counted along it", "experiment": "STAT3 DNA binding activity assay on nuclear extracts", "type": "cell-based", "settings": "1 μM, 8 hr, MOLM-16 and SU-DHL-1", "how_it_was_run": "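Nuclear extraction: cells were swelled 15 min on ice in hypotonic HEPES pH 7.9/10 mM KCl buffer with DTT and phosphatase/protease inhibitors. NP-40 was added (0.5% final), and nuclei were extracted 15 min at 4°C in 0.4 M NaCl HEPES buffer, then cleared at 5,000 × g. ELISA: 5 μg extract was bound 1 hr at room temperature in TransAM STAT ELISA wells. Wells then received STAT antibody (1:1000, 1 hr), HRP secondary (1 hr) and colour development.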"}, "STAT3": {"biological_target": "STAT3 (Homo sapiens, UniProt P40763)", "sequence (P40763 whole entry)": "as the sequence (P42227 whole entry) above, with D760E counted along it", "experiment": "Pharmacodynamics: STAT3 protein in xenograft tumors", "type": "in vivo, NOD/SCID mice bearing human xenograft tumors"}, "[8]": {"system": "STAT proteins in MOLM-16 and SU-DHL-1 tumors", "experiment": "Multiplexed quantitative proteomics in xenograft tumors", "type": "in vivo, mice", "settings": "25 mg/kg i.v., 6 hr"}, "MOLM-16": {"system": "MOLM-16", "experiment": "4-day CellTiter Glo cell viability assay, MOLM-16", "type": "cell-based", "settings": "Homo sapiens, MOLM16, 96 h, read-out: IC50, growth inhibition"}, "[9]": {"system": "mitochondrial STAT3; complex I and II", "experiment": "Mitochondrial STAT3 and OXPHOS complex I/II enzyme activity", "type": "cell-based", "settings": "24 hours"}, "[10]": {"system": "transcriptional activity of STAT3", "experiment": "STAT3-luciferase reporter assay", "type": "cell-based, human", "settings": "Homo sapiens, MOLM16, 24 h, read-out: IC50, transcriptional activity of STAT3"}, "[11]": {"settings": "i.v. 50 and 100 mg/kg, three times a week for three weeks"}}, "data": [{"smiles": "NC(=O)CC[C@H](NC(=O)[C@@H]1CC[C@@H]2CCN(C(=O)CCCCCC#Cc3cccc4c3CN(C3CCC(=O)NC3=O)C4=O)C[C@H](NC(=O)c3cc4cc(C(F)(F)P(=O)(O)O)ccc4[nH]3)C(=O)N21)C(=O)NC(c1ccccc1)c1ccccc1", "note": "(stereo partly drawn) [SD-36, ((2-(((5S,8S,10aR)-8-(((S)-5-amino-1-(benzhydrylamino)-1,5-dioxopentan-2-yl)carbamoyl)-3-(8-(2-(2,6-dioxopiperidin-3-yl)-1-oxoisoindolin-4-yl)oct-7-ynoyl)-6-oxodecahydropyrrolo[1,2-a][1,5]diazocin-5-yl)carbamoyl)-1H-indol-5-yl)difluoromethyl)phosphonic acid]", "values": [{"measurement": "genes down-regulated by ≥2-fold (p≤0.05)", "setting": "SU-DHL-1", "value": 701, "unit": "genes"}, {"measurement": "genes up-regulated by ≥2-fold (p≤0.05)", "setting": "SU-DHL-1", "value": 726, "unit": "genes"}, {"measurement": "Kd", "setting": "STAT5A", "value": "~5", "unit": "µM"}, {"measurement": "levels of IKZF1, IKZF3 and CK1α", "setting": "[1]", "value": "very modest effect"}, {"measurement": "protein levels of GSPT1", "setting": "[1]", "value": "not affected"}, {"measurement": "STAT3 protein degradation in murine cells", "setting": "STAT3 protein", "value": "efficiently degraded"}, {"measurement": "numbers of neutrophils and platelets", "setting": "[2]; 100 mg/kg, three times a week for three weeks", "value": "slightly increased"}, {"measurement": "creatinine, blood urea nitrogen, calcium, albumin and total blood protein", "setting": "[2]; data not shown", "value": "no significant effect"}, {"measurement": "counts of red or white blood cells, lymphocytes, monocytes or eosinophils", "setting": "[2]; [11]", "value": "no significant changes"}, {"measurement": "systemic toxicity by body weight, organ coefficient and hematology", "setting": "[2]; [11]", "value": "no obvious systemic toxicity"}, {"measurement": "histology of mouse tissues", "setting": "[2]; mouse, in vivo", "value": "no significant effects"}, {"measurement": "body weight", "setting": "[2]; reversible one week after withdrawal", "value": "moderate body weight gain"}, {"measurement": "drug exposure in plasma, tumor tissues and several organs", "setting": "[3]", "value": "good drug exposure"}, {"measurement": "Kd", "setting": "STAT1", "value": "1 to 2", "unit": "µM"}, {"measurement": "Kd", "setting": "STAT2", "value": "~5", "unit": "µM"}, {"measurement": "effect on other STATs", "setting": "[4]; MOLM-16 and SU-DHL-1 cells", "value": "without effect on other STATs"}, {"measurement": "degradation of STAT1, STAT4 and other STATs", "setting": "[4]; human PBMCs, 24 hr", "value": "failed to degrade"}, {"measurement": "cell cycle effect", "setting": "[5]", "value": "profound G1 arrest"}, {"measurement": "genes down-regulated by ≥2-fold (p≤0.05)", "setting": "MOLM-16 cells; MOLM-16, 1 μM, 8 hr", "value": 125, "unit": "genes"}, {"measurement": "genes up-regulated by ≥2-fold (p≤0.05)", "setting": "MOLM-16 cells; MOLM-16, 1 μM, 8 hr", "value": 34, "unit": "genes"}, {"measurement": "genes down-regulated ≥2-fold (p≤0.05)", "setting": "MOLM-16 cells; MOLM-16, 24 hr", "value": 301, "unit": "genes"}, {"measurement": "genes up- or down-regulated ≥2-fold (p≤0.05), total", "setting": "MOLM-16 cells; MOLM-16, 24 hr", "value": 348, "unit": "genes"}, {"measurement": "genes up-regulated ≥2-fold (p≤0.05)", "setting": "MOLM-16 cells; MOLM-16, 24 hr", "value": 47, "unit": "genes"}, {"measurement": "Kd", "setting": "STAT6", "value": "> 10", "unit": "µM"}, {"measurement": "AML cell lines with strong growth-inhibitory activity", "setting": "[6]; 9 AML cell lines", "value": "1 of 9"}, {"measurement": "lymphoma cell lines with potent activity", "setting": "[6]; 9 lymphoma cell lines", "value": "5 of 9"}, {"measurement": "DNA binding activity of STAT3", "setting": "[7]", "value": "abolishes"}, {"measurement": "STAT3 protein level in MOLM-16 tumors, of controls", "setting": "STAT3; 4 days after a single dose", "value": "< 50", "unit": "%"}, {"measurement": "depletion of STAT3 protein in MOLM-16 and SU-DHL-1 tumors", "setting": "STAT3; single dose, 6 hr", "value": "near-complete depletion"}, {"measurement": "persistence of near-complete STAT3 depletion", "setting": "STAT3; single dose, MOLM-16 and SU-DHL-1 tumors", "value": "> 24", "unit": "h"}, {"measurement": "duration of reduced STAT3 protein level", "setting": "STAT3; single i.v. dose", "value": "> 4", "unit": "days"}, {"measurement": "STAT3 protein depleted in MOLM-16 tumors", "setting": "STAT3; single i.v. dose 25 mg/kg, 1 hr", "value": "> 80", "unit": "%"}, {"measurement": "effect on other STAT proteins in tumors", "setting": "[8]", "value": "no significant effect on other STAT proteins"}, {"measurement": "IC50", "setting": "MOLM-16", "value": 0.035, "unit": "µM"}, {"measurement": "effect on complex I and II activity", "setting": "[9]", "value": "did not have a substantial effect"}, {"measurement": "mitochondrial STAT3", "setting": "[9]", "value": "effectively depleted"}, {"measurement": "IC50", "setting": "[10]", "value": 0.01, "unit": "µM"}]}]}
